Experimental findings from ChEMBL document CHEMBL1145465, “PhoU is a persistence switch involved in persister formation and tolerance to multiple antibiotics and stresses in Escherichia coli” (2007) are described below.

≈ marks a conversion by molar mass, not a printed value. Calls of active or inactive are those of the source.

The subject of assay [1] is Escherichia coli. The assay can be described thus: Antibacterial activity against Escherichia coli K12 containing PhoU mutant assessed as bacterial killing stationary phase at 2 mg/ml after 6 days.
The subject of assay [2] is Escherichia coli. The assay can be described thus: Antibacterial activity against Escherichia coli K12 PhoU wild type W3110 assessed as cell count in stationary phase at 2 mg/ml after 6 days.
In assay [3] the test system is Escherichia coli. The assay can be described thus: Antibacterial activity against Escherichia coli K12 containing PhoU mutant assessed as bacterial killing log phase at 3 ug/ml after 6 days. The assay is classed as functional.
Assay [4] has as its system Escherichia coli. The assay can be described thus: Antibacterial activity against Escherichia coli K12 PhoU wild type W3110 assessed as cell count in log phase at […] after 6 days. The assay is classed as functional, organism-based.
The subject of assay [5] is Escherichia coli. The assay is described as follows: Antibacterial activity against Escherichia coli K12 PhoU wild type W3110 at 25 ug/ml after 48 hrs by disc diffusion method. It counts as functional. In short, it runs like this:
(§1)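 Kirby-Bauer disc assay. Log-phase LB broth culture (10⁸ bacteria) was spread on LB agar for confluent growth. 7 mm nitrocellulose discs soaked in antibiotic solution at the listed concentration were placed on the agar. Inhibition zone diameter (mm) was measured after 48 h at 37°C.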

Assay [6] has as its system Escherichia coli. The assay can be described thus: Antibacterial activity against Escherichia coli K12 mutant JHU313 at 25 ug/ml after 48 hrs by disc diffusion method. It counts as functional. In short, it runs like this:
(§2)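 Kirby-Bauer disc assay: log-phase LB culture was spread on LB agar for confluent growth. 7-mm nitrocellulose discs were soaked in antibiotic at the listed concentration and placed on the agar. After 48 h at 37°C, the diameter of the inhibition zone was measured in mm.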
For orientation: Agar diffusion results depend on both activity and mobility in agar.

Assay [7] has as its system Escherichia coli. The assay can be described thus: Antibacterial activity against Escherichia coli K12 PhoU wild type W3110 at 12.5 ug/ml after 48 hrs by disc diffusion method. It counts as functional. In short, it runs like this: as §1
Assay [8] concerns Escherichia coli. The assay is described as follows: Antibacterial activity against Escherichia coli K12 mutant JHU313 at 12.5 ug/ml after 48 hrs by disc diffusion method. The assay is classed as functional. In short, it runs like this: as §2
In assay [9] the test system is Escherichia coli. The assay can be described thus: Antibacterial activity against Escherichia coli K12 mutant JHU313 containing plasmid PhoU at 12.5 ug/ml after 48 hrs by disc diffusion method. It counts as functional. In short, it runs like this: as §2
Assay [10] concerns Escherichia coli. The assay can be described thus: Antibacterial activity against Escherichia coli K12 mutant JHU313 at 50 ug/ml after 48 hrs by disc diffusion method. It counts as functional. In short, it runs like this: as §2
Assay [11] concerns Escherichia coli. The assay can be described thus: Antibacterial activity against Escherichia coli K12 mutant JHU313 containing plasmid vector at 12.5 ug/ml after 48 hrs by disc diffusion method. The assay is classed as functional. In short, it runs like this:
as §2

Assay [12] relates to Escherichia coli. The assay is described as follows: Antibacterial activity against Escherichia coli K12 mutant JHU313 containing plasmid vector at 50 ug/ml after 48 hrs by disc diffusion method. The assay is classed as functional. In short, it runs like this:
(§3)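 Kirby-Bauer paper-disc assay: log-phase E. coli (10⁸ bacteria) grown in LB broth, spread on LB agar for confluent growth; 7 mm nitrocellulose discs soaked with antibiotic solution at the listed concentration (μg/ml) placed on surface; incubated 37°C for 48 h; diameter of growth-inhibition zone measured in mm. Strain is the phoU transposon mutant transformed by electroporation with empty vector control.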

For assay [13], the system named is Escherichia coli. The assay is described as follows: Antibacterial activity against Escherichia coli K12 mutant JHU313 containing plasmid PhoU at 50 ug/ml after 48 hrs by disc diffusion method. It counts as functional. In short, it runs like this: as §2
Assay [14] relates to Escherichia coli. The assay is described as follows: Antibacterial activity against Escherichia coli K12 mutant JHU313 containing plasmid vector at 25 ug/ml after 48 hrs by disc diffusion method. It counts as functional. In short, it runs like this:
as §3

Assay [15] concerns Escherichia coli. The assay can be described thus: Antibacterial activity against Escherichia coli K12 mutant JHU313 containing plasmid PhoU at 25 ug/ml after 48 hrs by disc diffusion method. The assay is classed as functional. In short, it runs like this:
as §2

Assay [16] relates to Escherichia coli. The assay is described as follows: Antibacterial activity against Escherichia coli K12 PhoU wild type W3110 at 50 ug/ml after 48 hrs by disc diffusion method. The assay is classed as functional. In short, it runs like this: as §1
In assay [17] the test system is Escherichia coli. The assay is described as follows: Antibacterial activity against Escherichia coli K12 mutant JHU313 containing plasmid vector after 16 hrs by serial dilution method. The assay is classed as functional. To be noted: K12, 16 h. In short, it runs like this:
(§4)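 Twofold serial antibiotic dilutions in LB broth were seeded with 10⁶–10⁷ bacteria/ml from log-phase culture and incubated 16 h at 37°C. MIC was taken as the lowest concentration with no visible growth. MBC was taken as the concentration giving a 100-fold CFU drop from the inoculum.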

The subject of assay [18] is Escherichia coli.
The subject of assay [19] is Escherichia coli. The assay is described as follows: Antibacterial activity against Escherichia coli K12 PhoU wild type W3110 at 1 ug/ml after 48 hrs by disc diffusion method.
In assay [20] the test system is Escherichia coli. The assay is described as follows: Antibacterial activity against Escherichia coli K12 mutant JHU313 containing plasmid PhoU after 16 hrs by serial dilution method. The assay is classed as functional. Conditions: K12, 16 h. In short, it runs like this:
as §4

The subject of assay [21] is Escherichia coli. The assay is described as follows: Antibacterial activity against Escherichia coli K12 mutant JHU313 containing plasmid vector at 0.5 ug/ml after 48 hrs by disc diffusion method. It counts as functional. In short, it runs like this: as §2
In assay [22] the test system is Escherichia coli. The assay is described as follows: Antibacterial activity against Escherichia coli K12 PhoU wild type W3110 at 0.5 ug/ml after 48 hrs by disc diffusion method. It counts as functional. In short, it runs like this: (§5)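 Kirby-Bauer disc assay. Log-phase LB culture (10⁸ bacteria) was spread for confluent growth on LB agar. 7 mm nitrocellulose discs soaked in antibiotic at the listed concentrations were laid on the agar. Inhibition zone diameter (mm) was measured after 48 h at 37°C.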

Assay [23] has as its system Escherichia coli. The assay is described as follows: Antibacterial activity against Escherichia coli K12 mutant JHU313 after 16 hrs by serial dilution method. The assay is classed as functional. Conditions: K12, 16 h. In short, it runs like this:
as §4

Assay [24] concerns Escherichia coli. The assay can be described thus: Antibacterial activity against Escherichia coli K12 PhoU wild type W3110 after 16 hrs by serial dilution method. It counts as functional. To be noted: K12, 16 h. In short, it runs like this:
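Serial twofold antibiotic dilutions in LB broth; log-phase inoculum 10⁶ to 10⁷ bacteria/ml; 16 h at 37°C. MIC was the lowest concentration with no visible growth. MBC was the concentration giving a 100-fold CFU drop below the seeded inoculum.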

The test system of assay [25] is Escherichia coli. The source holds these as a separate data set.
The test system of assay [26] is Escherichia coli. The assay is described as follows: Antibacterial activity against Escherichia coli K12 mutant JHU313 containing plasmid PhoU at 0.5 ug/ml after 48 hrs by disc diffusion method. The assay is classed as functional. In short, it runs like this: as §2
Assay [27] deals with Escherichia coli. The assay is described as follows: Antibacterial activity against Escherichia coli K12 PhoU wild type W3110 at 2 ug/ml after 48 hrs by disc diffusion method. The assay is classed as functional. In short, it runs like this: as §5
For assay [28], the system named is Escherichia coli. The assay can be described thus: Antibacterial activity against Escherichia coli K12 mutant JHU313 containing plasmid vector at 2 ug/ml after 48 hrs by disc diffusion method. The assay is classed as functional. In short, it runs like this: as §2
The test system of assay [29] is Escherichia coli. The assay can be described thus: Antibacterial activity against Escherichia coli K12 mutant JHU313 containing plasmid PhoU at 2 ug/ml after 48 hrs by disc diffusion method. It counts as functional. In short, it runs like this:
as §2

The subject of assay [30] is Escherichia coli. This is another data set of the same source.
Assay [31] concerns Escherichia coli. The assay can be described thus: Antibacterial activity against Escherichia coli K12 mutant JHU313 at 0.5 ug/ml after 48 hrs by disc diffusion method. The assay is classed as functional. In short, it runs like this: as §2
The subject of assay [32] is Escherichia coli. The assay can be described thus: Antibacterial activity against Escherichia coli K12 mutant JHU313 at 2 ug/ml after 48 hrs by disc diffusion method. It counts as functional. In short, it runs like this:
as §2

Take `NC(=O)c1cnccn1` [PYRAZINAMIDE]: the result with Escherichia coli [1] and with Escherichia coli [4] was Active. The CFU with Escherichia coli [2] is recorded as 6.7 10^6/ml; with Escherichia coli [3], 1 10^6/ml.
As to `CN(C)[C@@H]1C(O)=C(C(N)=O)C(=O)[C@@]2(O)C(O)=C3C(=O)c4c(O)cccc4[C@@](C)(O)[C@H]3C[C@@H]12` [TETRACYCLINE], the inhibition zone (IZ) in the assay with Escherichia coli [5] turned out to be 23 mm; with Escherichia coli [6], 32 mm; in the assay with Escherichia coli [7], 22 mm; in the assay with Escherichia coli [8], 26 mm; in the assay on Escherichia coli [9], 30 mm; in the assay with Escherichia coli [10], 32 mm. Moreover, the inhibition zone (IZ) in the assay with Escherichia coli [11] was determined as 34 mm; in the assay with Escherichia coli [12] it was 34 mm; with Escherichia coli [13], 32 mm; with Escherichia coli [14], 34 mm; with Escherichia coli [15], 32 mm; with Escherichia coli [16], 23 mm.
In the case of `COc1cc(Cc2cnc(N)nc2N)cc(OC)c1OC` [TRIMETHOPRIM], the MBC (commonly the lowest tested concentration that kills the bacteria rather than only halting them) was 1 µg/mL (≈ 3.44 µM) against Escherichia coli [17], 4 µg/mL (≈ 13.8 µM) against Escherichia coli [20], 1 µg/mL (≈ 3.44 µM) against Escherichia coli [23] and 8 µg/mL (≈ 27.6 µM) with Escherichia coli [24]. The minimal inhibitory concentration (MIC) – broadly, the smallest concentration in the dilution series that meets the test's criterion for growth inhibition – was determined as 0.5 µg/mL (≈ 1.72 µM) in the assay on Escherichia coli [17], 2 µg/mL (≈ 6.89 µM) against Escherichia coli [20], 0.25 µg/mL (≈ 0.861 µM) in the assay on Escherichia coli [23] and 2 µg/mL (≈ 6.89 µM) with Escherichia coli [24]. Besides, the IZ in the assay on Escherichia coli [18] was determined as 38 mm; with Escherichia coli [19], 26 mm; with Escherichia coli [25] it was 40 mm; in the assay on Escherichia coli [30], 33 mm. Also, the inhibition zone (IZ) turned out to be 36 mm in the assay on Escherichia coli [21]; 24 mm with Escherichia coli [22]; 32 mm in the assay on Escherichia coli [26]; 30 mm with Escherichia coli [27]; 44 mm in the assay with Escherichia coli [28]; 36 mm in the assay on Escherichia coli [29]. Besides, the inhibition zone (IZ) in the assay with Escherichia coli [31] came to 31 mm; in the assay on Escherichia coli [32], 42 mm.
